From PubChem
Sampled rows, rich in hits. Any-hit rate of the full collection: about 1.6%.
Rin1 Abl inh = inhibitors of Rin1-Abl protein binding, primary screen, biochemical, TR-FRET; Tyrosine-protein kinase ABL1 (Homo sapiens) + Ras and Rab interactor 1 (Homo sapiens), …; inhibition, % at 7.35 µM; 360,000 compounds, 0.4% hits; AID 588664, 2011; in the data active = inhibition above about 5%, passing the limit was not always enough
SKN-1 inh = suppressors of acrylamide-induced Pgst-4::GFP reporter in worms, primary screen, SKN-1 inhibitor project, whole organism, uHTS, GFP/RFP fluorescence ratio, strain VP596; C. elegans VP596 Pgst-4::GFP/RFP ratio, 24 h; inhibition, % at 21.8 µM; 360,000 compounds, 0.49% hits;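 active = interference check ratio from 0.5 to 1.5 plus GFP to RFP signal ratio inhibition reaching or exceeding a fixed threshold, cut at about 30% in these data, passing the limit was not always enough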
Arr AP2 block = inhibitors of beta-arrestin/AP2 binding, primary screen, biochemical, GPCR trafficking, flow cytometry; beta-arrestin 1 C-terminal peptide binding to AP2 beta2-adaptin appendage (human); FITC-arrestin peptide / GST-AP2 beads; AP2 beta2 appendage carries R879A mutation; inhibition, % at 10 µM; 340,000 compounds, 0.31% hits;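 active = inhibition above a set limit, near 3 SD of compounds lacking own fluorescence, cut at about 54% in these data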;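 note: plate controls were DMSO wells for no effect and 5 µM unlabelled arrestin peptide for full effect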
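Material – AP2 appendage R879A on GSH beads · Buffer or medium – PBS with 0.05% Tween 20 and 0.1% BSA · Probe or stimulus – fluorescein-tagged arrestin peptide at 50 nM final · Incubation – compound with beads 12 min RT, then probe 1 h RT · Detection – high-throughput flow cytometry of beads, ex 488, em 535 nm · Evaluation – percent response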
TbMetRS inhib = T. brucei MetRS inhibitors, primary screen, biochemical, luminescence | purified T. brucei MetRS, ATP depletion, Kinase-Glo luminescence | inhibition, % at 11.9 µM | 360,000 compounds, 0.4% hits | AID 624268, 2012;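 active = inhibition above a per-plate cutoff of the control wells' mean inhibition plus 3 SD, cut at about 5.5% in these data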;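 note: 0% = DMSO wells median and 100% = median of wells with control inhibitor compound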
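technique = Kinase-Glo luminescence, ATP depletion format | system = purified MetRS (methionyl-tRNA synthetase) enzyme from Trypanosoma brucei | timing = 15 min preincubation, 2 h reaction, all 25 °C | evaluation = percent inhibition versus plate control medians | dosing = single dose, 11.9 µM final nominal, 0.9% final DMSO | also added = substrates ATP, L-methionine and bulk Escherichia coli tRNA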
MT1-MMP act inh = blockers of MT1-MMP proenzyme processing, primary screen, HT1080 RFP-PRO-GFP cells, GFP/RFP fluorescence; Matrix metalloproteinase-14 (Homo sapiens), P50281; GFP/RFP ratio fluorescence, overnight; percent of plate control window, DMSO zero; GFP/RFP ratio change, % at 20 µM; 360,000 compounds, 0.061% hits;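 active = GFP/RFP ratio change of at least 30% with cell ATP level not reduced by more than half and red fluorescence within 50% of control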
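Assay system: HT1080 RFP-PRO-GFP cells. Benchmarks: DMSO vehicle wells and RFP-L50D-GFP reporter cell wells. Times: overnight cell settling, then overnight compound exposure, 37 °C, 5% CO2. Compound: 20 µM single dose, 1% DMSO. Read-out basis: GFP/RFP fluorescence ratio.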
Rin1 Abl conf = Rin1-Abl binding inhibitor retest, confirmation, biochemical, TR-FRET; shares compounds with Rin1 Abl inh; 1,300 compounds, 49% hits; purified proteins; inhibition, % at 7.35 µM
GFP quench = GFP fluorescence inhibitors and quenchers, artefact control for Rin1-Abl interaction inhibitor project, biochemical; shares compounds with Rin1 Abl inh; inhibitors/quenchers counterscreen; inhibition, % at 6.75 µM; 1,300 compounds, 8.5% hits;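 note: ABL1-eGFP fusion protein alone without its partner RIN1-SBP; 0% = protein with vehicle and 100% = wells lacking protein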
GFP quench DR = GFP fluorescence inhibitors and quenchers, dose response, artefact control for Rin1-Abl interaction inhibitor project, biochemical; AID 602182, 2012; 230 tested, under 10 active; GFP fluorescence interference/quenching counterscreen; IC50, µM; shares compounds with Rin1 Abl inh; call rule not given here;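 note: ABL1-eGFP fusion protein alone without its RIN1 binding partner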
Starred values were filed as active, the others as inactive; / = not tested or not shown. Cut-off read from the data, not from the text of the source, unless noted: active = inhibition above about 6.5%; inactive = the rest.

SMILES	Rin1 Abl inh	SKN-1 inh	Arr AP2 block	TbMetRS inhib	MT1-MMP act inh	Rin1 Abl conf	GFP quench	others
O=C(Nc1ccc(Cl)cc1)N1CCSC1=NCc1ccccc1	-1	5	-3	0	2	/	/
CCOC(=O)CCCCCC(=O)Nc1ccc2c(c1)C(=O)N([C@@H](C)CO)C[C@H](C)[C@H](CN(C)S(=O)(=O)c1ccc(OC)cc1)OCCCC[C@H](C)O2	8	-6	/	-2	5	/	/
CC(C)c1ccc(NC(=O)CSc2nnc(CN3CCOCC3)n2C)cc1	18*	4	32	-1	0	26*	1	GFP quench DR=>67
Cc1nn(-c2cc(N3CCCCC3)ccc2N)c(=O)c2ccccc12	2	14	18	0	6	/	/
Cc1ccc(-c2nnc(Nc3ccccc3)c3ccccc23)cc1S(=O)(=O)NCC1CCCO1 (stereo not given)	-7	11	-8	-1	8	/	/
COc1ccc(NC(=O)c2c(-c3c(Cl)cccc3Cl)noc2C)c(OC)c1	-2	-8	2	0	2	/	/
O=C(NC1CCCc2ccccc21)C1CCCN(S(=O)(=O)c2cnc[nH]2)C1 (stereo not given)	7.3*	-14	17	1	-1	0	-2
CC1=C(C(=O)N2CCCCCC2)CC(CC(=O)NCc2ccco2)C(=O)N1Cc1ccccc1 (stereo not given)	-1	16	/	1	4	/	/
Cc1ccc(C(=O)NCc2ccncc2)cc1S(=O)(=O)Nc1cccc(C)c1C	15*	22	30	0	-5	-1	-3
COc1ccc(NC(=O)Nc2cccc3c2O[C@H](CN(C)S(=O)(=O)c2cccs2)[C@@H](C)CN([C@H](C)CO)C3=O)cc1	1	-6	2	0	5	/	/
O=C(NC1CCCCCC1)C1CCCN(S(=O)(=O)c2cnc[nH]2)C1 (stereo not given)	-1	15	-1	0	0	/	/
CCSc1nnc(NC(=O)CSc2nc3c(c(=O)n2C)SC(C)C3)s1 (stereo not given)	9.5*	2	7	0	1	-3	1
O=C1NC(C2CC3C=CC2C3)Nc2ccccc21 (stereo not given)	-4	-9	/	0	7	/	/
Cc1nn(CC(=O)Nc2ccc3c(c2)nc2n3CCOC2)c(=O)c2ccccc12	10*	10	-1	0	0	-1	1
CCCS(=O)(=O)NC(=O)C1(C)CCN(C(=O)c2ccnc(Cl)c2)C1 (stereo not given)	-3	10	/	0	2	/	/
CCOC(=O)N1CCC(Nc2ncnc3c2cnn3-c2ccccc2)CC1	9.9*	16	19	0	3	2	0
CC1(C)Cc2nc3sc4c(=O)[nH]cnc4c3cc2CS1	45*	-15	-2	-1	4	41*	0	GFP quench DR=>68
